The source made the active and inactive calls. No cut-off for these calls is given here.
Experiments:
[1] = tested on: MDA-MB-231; assay: Antiproliferative activity against human MDA-MB-231 cells assessed as inhibition of cell proliferation incubated for 18 hrs followed by MTT addition for 4 hrs by MTT assay; assay type: functional, cell-based
Method in brief: (§1)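 MTT assay. Cells were grown in DMEM with 10% FBS at 37 °C, 5% CO2, 90% relative humidity. 1 × 10⁴ cells per well were seeded and held 24 h, then exposed to compounds diluted in culture medium for 18 h. MTT (5 mg/mL stock) was added for a further 4 h.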

[2] = tested on: HEK293; assay: Antiproliferative activity against HEK293 cells assessed as inhibition of cell proliferation incubated for 18 hrs followed by MTT addition for 4 hrs by MTT assay; assay type: cell-based; conditions: Homo sapiens; method in brief: as §1
[3] = tested on: MCF7; assay: Induction of apoptosis in human MCF7 cells assessed as early apoptotic cells level at 7 uM incubated for 24 hrs by annexin-V and propidium iodide staining based flow cytometry (reference value: 6.42%); assay type: functional
[4] = Antiproliferative activity against human DU145 cells assessed as inhibition of cell proliferation incubated for 18 hrs followed by MTT addition for 4 hrs by MTT assay; assay type: functional, cell-based; conditions: DU-145; method in brief: as §1
[5] = tested on: MCF7; assay: Induction of cell cycle arrest in human MCF7 cells assessed as accumulation at G0/G1 phase at 7 uM incubated for 24 hrs by propidium iodide staining based FACS assay (reference value: 53.32%); assay type: functional
[6] = tested on: MCF7; assay: Down-regulation of cyclin A1 mRNA expression in human MCF7 cells at 2 to 10 uM incubated for 24 hrs by quantitative real time PCR method; assay type: functional, cell-based
Method in brief: (§2)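 MCF-7 cells in DMEM/10% FBS were treated for 24 h at the indicated concentrations, then harvested, and mRNA levels were determined by qPCR.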

[7] = tested on: MCF7; assay: Induction of apoptosis in human MCF7 cells assessed as necrotic cells level at 7 uM incubated for 24 hrs by annexin-V and propidium iodide staining based flow cytometry (reference value: 2.15%); assay type: functional
[8] = tested on: MCF7; assay: Antiproliferative activity against human MCF7 cells assessed as inhibition of cell proliferation incubated for 18 hrs followed by MTT addition for 4 hrs by MTT assay; assay type: functional, cell-based; method in brief: as §1
[9] = tested on: MDA-MB-231; assay: Inhibition of AKT Ser473 phosphorylation in human MDA-MB-231 cells at 2 uM incubated for 24 hrs by Western blotting method; assay type: cell-based
Method in brief: (§3)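 After 24 h treatment, cells were washed in ice-cold PBS and lysed in RIPA buffer. Protein was measured by Bradford, equal amounts run on SDS-PAGE and transferred to PVDF. Blots were probed for p-Akt (Ser473) and total Akt, then 1 h with 1:5000 HRP anti-mouse IgG, with chemiluminescent detection. Densitometry was quantified against untreated control.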

[10] = tested on: MCF7; assay: Induction of mitochondrial membrane potential loss in human MCF7 cells assessed as increase in JC1 dye monomer green fluorescence at 7 uM incubated for 24 hrs by JC1 dye based flow cytometry (reference value: 1.78%); assay type: functional
[11] = tested on: MCF7; assay: Induction of apoptosis in human MCF7 cells assessed as late apoptotic cells level at 7 uM incubated for 24 hrs by annexin-V and propidium iodide staining based flow cytometry (reference value: 1.85%); assay type: functional
[12] = tested on: MCF7; assay: Induction of apoptosis in human MCF7 cells assessed as viable cells level at 7 uM incubated for 24 hrs by annexin-V and propidium iodide staining based flow cytometry (reference value: 89.58%); assay type: functional
[13] = tested on: MCF7; assay: Induction of cell cycle arrest in human MCF7 cells assessed as accumulation at S phase at 7 uM incubated for 24 hrs by propidium iodide staining based FACS assay (reference value: 45.21%); assay type: functional
[14] = tested on: MCF7; assay: Induction of cell cycle arrest in human MCF7 cells assessed as accumulation at G2/M phase at 7 uM incubated for 24 hrs by propidium iodide staining based FACS assay (reference value: 1.47%); assay type: functional
[15] = tested on: MCF7; assay: Down-regulation of Bcl-2 mRNA expression in human MCF7 cells at 2 to 10 uM incubated for 24 hrs by quantitative real time PCR method; assay type: functional, cell-based; method in brief: as §2
[16] = tested on: MCF7; assay: Potency index, ratio of IC50 for miltefosine to IC50 for test compound against human MCF7 cells by MTT assay; assay type: functional
[17] = tested on: MCF7; assay: Down-regulation of cyclin A2 mRNA expression in human MCF7 cells at 2 to 10 uM incubated for 24 hrs by quantitative real time PCR method; assay type: functional, cell-based; method in brief: as §2
[18] = tested on: MCF7; assay: Induction of cell cycle arrest in human MCF7 cells assessed as accumulation at sub-diploid phase at 7 uM incubated for 24 hrs by propidium iodide staining based FACS assay (reference value: 7.26%); assay type: functional
[19] = tested on: DU-145; assay: Increase in Bax/Bcl-2 expression ratio in human DU145 cells at 15 uM incubated for 24 hrs by Western blotting method; assay type: functional, cell-based
Method in brief: (§4)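 DU-145 cells were exposed for 24 h and lysed in RIPA buffer. Protein was quantified by Bradford, and equal amounts were run on SDS-PAGE, transferred to PVDF and immunoblotted, with chemiluminescent detection. Bax/Bcl-2 ratio was taken from 3 densitometric scans as mean SE versus control.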

[20] = tested on: DU-145; assay: Induction of cell cycle arrest in human DU145 cells assessed as accumulation at S phase at 15 uM incubated for 24 hrs by propidium iodide staining based FACS assay (reference value: 39.44%); assay type: functional
[21] = tested on: DU-145; assay: Induction of apoptosis in human DU145 cells assessed as early apoptotic cells level at 10 uM incubated for 24 hrs by annexin-V and propidium iodide staining based flow cytometry (reference value: 2.06%); assay type: functional
[22] = tested on: DU-145; assay: Induction of cell cycle arrest in human DU145 cells assessed as accumulation at S phase at 10 uM incubated for 24 hrs by propidium iodide staining based FACS assay (reference value: 39.44%); assay type: functional
[23] = tested on: DU-145; assay: Induction of cell cycle arrest in human DU145 cells assessed as accumulation at G0/G1 phase at 10 uM incubated for 24 hrs by propidium iodide staining based FACS assay (reference value: 53.66%); assay type: functional
[24] = tested on: DU-145; assay: Induction of cell cycle arrest in human DU145 cells assessed as accumulation at S phase at 5 uM incubated for 24 hrs by propidium iodide staining based FACS assay (reference value: 39.44%); assay type: functional
[25] = tested on: DU-145; assay: Induction of apoptosis in human DU145 cells assessed as late apoptotic cells level at 5 uM incubated for 24 hrs by annexin-V and propidium iodide staining based flow cytometry (reference value: 2.96%); assay type: functional
[26] = tested on: DU-145; assay: Induction of apoptosis in human DU145 cells assessed as late apoptotic cells level at 10 uM incubated for 24 hrs by annexin-V and propidium iodide staining based flow cytometry (reference value: 2.96%); assay type: functional
[27] = tested on: DU-145; assay: Induction of cell cycle arrest in human DU145 cells assessed as accumulation at G2/M phase at 10 uM incubated for 24 hrs by propidium iodide staining based FACS assay (reference value: 6.90%); assay type: functional
[28] = tested on: DU-145; assay: Potency index, ratio of IC50 for miltefosine to IC50 for test compound against human DU145 cells by MTT assay; assay type: functional
[29] = tested on: DU-145; assay: Induction of mitochondrial membrane potential loss in human DU145 cells assessed as increase in JC1 dye monomer green fluorescence at 10 uM incubated for 24 hrs by JC1 dye based flow cytometry (reference value: 2.81%); assay type: functional
[30] = tested on: DU-145; assay: Induction of apoptosis in human DU145 cells assessed as viable cells level at 10 uM incubated for 24 hrs by annexin-V and propidium iodide staining based flow cytometry (reference value: 93.65%); assay type: functional
[31] = tested on: DU-145; assay: Induction of mitochondrial membrane potential loss in human DU145 cells assessed as increase in JC1 dye monomer green fluorescence at 15 uM incubated for 24 hrs by JC1 dye based flow cytometry (reference value: 2.81%); assay type: functional
[32] = tested on: DU-145; assay: Induction of apoptosis in human DU145 cells assessed as necrotic cells level at 10 uM incubated for 24 hrs by annexin-V and propidium iodide staining based flow cytometry (reference value: 1.33%); assay type: functional
[33] = tested on: DU-145; assay: Induction of cell cycle arrest in human DU145 cells assessed as accumulation at G0/G1 phase at 5 uM incubated for 24 hrs by propidium iodide staining based FACS assay (reference value: 53.66%); assay type: functional
[34] = tested on: DU-145; assay: Induction of mitochondrial membrane potential loss in human DU145 cells assessed as increase in JC1 dye monomer green fluorescence at 5 uM incubated for 24 hrs by JC1 dye based flow cytometry (reference value: 2.81%); assay type: functional
[35] = tested on: DU-145; assay: Induction of apoptosis in human DU145 cells assessed as late apoptotic cells level at 15 uM incubated for 24 hrs by annexin-V and propidium iodide staining based flow cytometry (reference value: 2.96%); assay type: functional
[36] = tested on: DU-145; assay: Induction of apoptosis in human DU145 cells assessed as viable cells level at 15 uM incubated for 24 hrs by annexin-V and propidium iodide staining based flow cytometry (reference value: 93.65%); assay type: functional
[37] = tested on: DU-145; assay: Induction of mitochondrial membrane potential loss in human DU145 cells assessed as increase in JC1 dye monomer green fluorescence incubated for 24 hrs by JC1 dye based flow cytometry; assay type: functional, cell-based
[38] = tested on: DU-145; assay: Induction of apoptosis in human DU145 cells assessed as necrotic cells level at 15 uM incubated for 24 hrs by annexin-V and propidium iodide staining based flow cytometry (reference value: 1.33%); assay type: functional
[39] = tested on: DU-145; assay: Induction of cell cycle arrest in human DU145 cells assessed as accumulation at G2/M phase at 5 uM incubated for 24 hrs by propidium iodide staining based FACS assay (reference value: 6.90%); assay type: functional
[40] = Antiproliferative activity against human PC3 cells assessed as inhibition of cell proliferation incubated for 18 hrs followed by MTT addition for 4 hrs by MTT assay; assay type: functional, cell-based; conditions: PC-3; method in brief: as §1
[41] = tested on: DU-145; assay: Increase in Bax protein expression in human DU145 cells at 5 to 15 uM incubated for 24 hrs by Western blotting method; assay type: functional, cell-based; method in brief: as §4
[42] = tested on: DU-145; assay: Inhibition of AKT Ser473 phosphorylation in human DU145 cells at 15 uM incubated for 24 hrs by Western blotting method; assay type: cell-based; method in brief: as §3
[43] = tested on: DU-145; assay: Induction of cell cycle arrest in human DU145 cells assessed as accumulation at G2/M phase at 15 uM incubated for 24 hrs by propidium iodide staining based FACS assay (reference value: 6.90%); assay type: functional
[44] = tested on: DU-145; assay: Induction of cell cycle arrest in human DU145 cells assessed as accumulation at G0/G1 phase at 15 uM incubated for 24 hrs by propidium iodide staining based FACS assay (reference value: 53.66%); assay type: functional
[45] = tested on: DU-145; assay: Induction of apoptosis in human DU145 cells assessed as early apoptotic cells level at 5 uM incubated for 24 hrs by annexin-V and propidium iodide staining based flow cytometry (reference value: 2.06%); assay type: functional
[46] = tested on: DU-145; assay: Induction of apoptosis in human DU145 cells assessed as viable cells level at 5 uM incubated for 24 hrs by annexin-V and propidium iodide staining based flow cytometry (reference value: 93.65%); assay type: functional
[47] = Reduction in Bcl-2 protein expression in human DU145 cells at 5 to 15 uM incubated for 24 hrs by Western blotting method; assay type: functional, cell-based; conditions: DU-145
[48] = tested on: DU-145; assay: Induction of apoptosis in human DU145 cells assessed as necrotic cells level at 5 uM incubated for 24 hrs by annexin-V and propidium iodide staining based flow cytometry (reference value: 1.33%); assay type: functional
[49] = tested on: DU-145; assay: Induction of apoptosis in human DU145 cells assessed as early apoptotic cells level at 15 uM incubated for 24 hrs by annexin-V and propidium iodide staining based flow cytometry (reference value: 2.06%); assay type: functional

CCCCCCCCCCOP(=O)(O)OCCSC(=S)N1CCCCC1
IC50 [1]: 24.6 µM | IC50 [2]: 70.7 µM | Activity [3]: 41.66% | IC50 [4]: 29.3 µM | Activity [5]: 60.99% | Activity [6]: Active | Activity [7]: 2.15% | IC50 [8]: 7.24 µM | inhibition [9]: Active | Activity [10]: 44.62% | Activity [11]: 12.76% | Activity [12]: 43.43% | Activity [13]: 39.01% | Activity [14]: 0% | Activity [15]: Active | Ratio IC50 [16]: 5 | Activity [17]: Active | Activity [18]: 23.81%

CCCCCCCCCCCCCCCCOP(=O)(O)OCCSC(=S)N1CCCCC1
IC50 [1]: 100 µM | Activity [19]: Active | IC50 [2]: > 100 µM | Activity [20]: 27.27% | Activity [21]: 11.06% | Activity [22]: 32.94% | Activity [23]: 61.15% | Activity [24]: 35.26% | Activity [25]: 2.91% | Activity [26]: 4.52% | Activity [27]: 5.92% | Ratio IC50 [28]: 2 | Activity [29]: 30.84% | Activity [30]: 83.02% | Activity [31]: 9.29% | Activity [32]: 1.4% | Activity [33]: 59.09% | IC50 [4]: 14.7 µM | Activity [34]: 3.68% | Activity [35]: 6.33% | Activity [36]: 78.81% | Activity [37]: Dose-dependent effect | Activity [38]: 2.21% | Activity [39]: 5.65% | IC50 [8]: 29 µM | IC50 [40]: 34.3 µM | Activity [41]: Active | inhibition [42]: Active | Activity [43]: 5.6% | Activity [44]: 67.13% | Activity [45]: 9% | Activity [46]: 86.45% | Activity [47]: Active | Activity [48]: 1.64% | Activity [49]: 12.65%
